Usually IC50 stands for the point on the concentration scale where inhibition reaches its midpoint.

From PMC4467529 (Bioorganic & medicinal chemistry, 2015) come the findings set out here.

Entries after “also recorded” stand apart in the source; their conditions may differ.

A short description of data set [1]: In vitro cytotoxicity, Neutral Red assay. To be noted: human, SK-OV-3 ovary carcinoma cells. Type of data set: cell-based. The gist of the method: (§1)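 Cells grown in RPMI-1640 with 10% bovine calf serum and amikacin (60 mg/L), 37°C, 5% CO₂, 95% humidity. Seeded at 25,000 cells/well, grown 24 h. Test samples diluted in serum-free medium, exposure 48 h. Viable cells counted by Neutral Red uptake; % viability loss against vehicle control. IC50 from dose curves, triplicate, means reported.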

Data set [2] in a line: In vitro cytotoxicity, Neutral Red assay. It is filed as cell-based. To be noted: human, SK-MEL malignant melanoma cells. The gist of the method:
(§2)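 Cells were kept in RPMI-1640 with 10% bovine calf serum and amikacin 60 mg/L at 37 °C, 5% CO₂. They were seeded at 25,000 cells/well and grown 24 h, then exposed 48 h to test compound diluted in serum-free medium, tested up to 25 μg/ml. Viability was read by Neutral Red, as % decrease versus vehicle. IC50 came from dose curves, in triplicate, with doxorubicin as reference.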

Data set [3] in a line: In vitro cytotoxicity, Neutral Red assay. To be noted: human, BT-549 breast ductal carcinoma cells. It is filed as cell-based. The gist of the method:
as §2

Data set [4] is described as follows: In vitro cytotoxicity, Neutral Red assay. It is filed as cell-based. To be noted: African green monkey, Vero cells (kidney fibroblasts). The method, boiled down:
as §2

Data set [5] in a line: In vitro cytotoxicity, Neutral Red assay. It is filed as cell-based. To be noted: pig, LLC-PK11 pig kidney epithelial cells. The method, boiled down: as §2
A short description of data set [6]: In vitro cytotoxicity, Neutral Red assay. To be noted: human, KB oral epidermal carcinoma cells. It is filed as cell-based. The method, boiled down: as §1
Another data set has as its system NF-κB. Type of data set: cell-based, human. The note with it: for NF-κB inhibitory activity (in words): PMA-induced SW1353 cells. The method, boiled down:
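SW1353 cells were grown in DMEM/F12 with 10% FBS and electroporated with an NF-κB luciferase plasmid (50 μg/mL; 160 V, one 70-ms pulse). They were plated at 1.25 × 10⁵ cells/well for 24 h. […] Parthenolide was the reference; Sp-1 served as control factor.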

In the next data set the test system is rat paw edema. The data set is described as follows: Carrageenan-induced rat paw edema assay. Type of data set: in vivo. The note with it: for in vivo anti-inflammatory activity (in words): rat paw edema, compared to ketorolac; for Edema thickness ±SEM, 1h / Edema thickness ±SEM, 2h / Edema thickness ±SEM, 3h / Edema thickness ±SEM, 4h: rat, 30 mg/kg intraperitoneally; for Edema thickness ±SEM, 1h: 1h after induction; for Edema thickness ±SEM, 2h: 2h after induction; for Edema thickness ±SEM, 3h: 3h after induction; for Edema thickness ±SEM, 4h: 4h after induction. The method, boiled down: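 Adult albino rats of both sexes (120–150 g), pre-hydrated with 3 ml water by gavage, in groups of five. Test compound or ketorolac tromethamine was suspended in distilled water with a few drops of Tween 80 and given i.p. 1 h before 1% carrageenan s.c. into the right hind subplantar paw. Controls got saline/Tween 80.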

On to `O=c1oc2ccccc2n1CCCN1CCN(CCCn2c(=O)oc3ccccc32)CC1` [Compound 3c, 3,3′-(piperazine-1,4-diylbis(propane-3,1-diyl))bis(benzo[d]oxazol-2(3H)-one)], for which the IC50 at 48 h in data set [1], in data set [2], in data set [3], in data set [4], in data set [5] and in data set [6] was above 25 µg/mL in each case.
As for `O=c1oc2ccccc2n1CCCCCN1CCN(CCCCCn2c(=O)oc3ccccc32)CC1` [Compound 3g, 3,3′-(piperazine-1,4-diylbis(pentane-5,1-diyl))bis(benzo[d]oxazol-2(3H)-one)], the 50% inhibitory concentration (IC50) at 48 h in data set [1], in data set [2], in data set [3], in data set [5] and in data set [6] was above 25 µg/mL each time.
On to `O=c1sc2ccccc2n1CCCCCN1CCN(CCCCCn2c(=O)sc3ccccc32)CC1` [Compound 3h, 3,3′-(piperazine-1,4-diylbis(pentane-5,1-diyl))bis(benzo[d]thiazol-2(3H)-one)], for which the IC50 at 48 h in data set [4], in data set [5] and in data set [6] was above 25 µg/mL throughout.
Turning to `O=c1oc2ccccc2n1CCCCCCN1CCN(CCCCCCn2c(=O)oc3ccccc32)CC1` [Compound 3i, 3,3′-(piperazine-1,4-diylbis(hexane-6,1-diyl))bis(benzo[d]oxazol-2(3H)-one)], the IC50 at 48 h in data set [1], in data set [4], in data set [5] and in data set [6] was above 25 µg/mL in each case. The IC50 in the data set on NF-κB (Homo sapiens, SW1353, read-out: NF-κB IC50) is above 25 µg/mL. Moreover, the “NF-κB inhibitory activity (in words)” value in the data set with NF-κB is recorded as “devoid of any activity”.
In the case of `O=c1sc2ccccc2n1CCCCCCN1CCN(CCCCCCn2c(=O)sc3ccccc32)CC1` [Compound 3j, 3,3′-(piperazine-1,4-diylbis(hexane-6,1-diyl))bis(benzo[d]thiaazol-2(3H)-one)], in the data set with rat paw edema, the “in vivo anti-inflammatory activity (in words)” value was “significant anti-inflammatory and analgesic activity; also recorded: moderate activities compared to ketorolac”; the “Edema thickness ±SEM, 1h” value is recorded as 95.50 ± 1.02 ×10^−2 mm; the “Edema thickness ±SEM, 2h” value is reported as 97.24 ± 2.35 ×10^−2 mm; the “Edema thickness ±SEM, 3h” value is given as 101.6 ± 1.68 ×10^−2 mm. Also, the “Edema thickness ±SEM, 4h” value in the data set with rat paw edema was 123.5 ± 1.13 ×10^−2 mm. The compound also gave an IC50 at 48 h in data set [2] above 25 µg/mL. This compound also returned an IC50 at 48 h in data set [4] above 25 µg/mL. Also, the IC50 at 48 h in data set [5] is above 25 µg/mL.
As for `O=c1oc2ccccc2n1CCCCCN1CCN(CCn2c(=O)oc3ccccc32)CC1` [Compound 5e, 3-(5-(4-(2-(2-oxobenzo[d]oxazol-3(2H)-yl)ethyl)piperazin-1-yl)pentyl)benzo[d]oxazol-2(3H)-one], the IC50 at 48 h in data set [1], in data set [2], in data set [3], in data set [4], in data set [5] and in data set [6] was above 25 µg/mL in each case.
With `O=c1sc2ccccc2n1CCCCCCN1CCN(CCn2c(=O)sc3ccccc32)CC1` [Compound 5h, 3-(6-(4-(2-(2-oxobenzo[d]thiazol-3(2H)-yl)ethyl)piperazin-1-yl)hexyl)benzo[d]thiazol-2(3H)-one], the “NF-κB inhibitory activity (in words)” value in the data set with NF-κB is on record as “moderately active”.
Take `O=c1sc2ccccc2n1CCCCN1CCN(CCCn2c(=O)sc3ccccc32)CC1` [Compound 5j, 3-(3-(4-(4-(2-oxobenzo[d]thiazol-3(2H)-yl)butyl)piperazin-1-yl)propyl)benzo[d]thiazol-2(3H)-one]: the “NF-κB inhibitory activity (in words)” value in the data set with NF-κB was “moderately active”.
Consider `O=c1sc2ccccc2n1CCCCCN1CCN(CCCn2c(=O)sc3ccccc32)CC1` [Compound 5l, 3-(3-(4-(5-(2-oxobenzo[d]thiazol-3(2H)-yl)pentyl)piperazin-1-yl)propyl)benzo[d]thiazol-2(3H)-one], for which the IC50 at 48 h in data set [1], in data set [4], in data set [5] and in data set [6] was above 25 µg/mL each time.
Consider `O=c1sc2ccccc2n1CCCCCCN1CCN(CCCn2c(=O)sc3ccccc32)CC1` [Compound 5n, 3-(3-(4-(6-(2-oxobenzo[d]thiazol-3(2H)-yl)hexyl)piperazin-1-yl)propyl)benzo[d]thiazol-2(3H)-one], for which the IC50 at 48 h in data set [1], in data set [4], in data set [5] and in data set [6] was above 25 µg/mL each time. Also, the “NF-κB inhibitory activity (in words)” value with NF-κB is listed as “moderately active”.
Take `O=c1sc2ccccc2n1CCCCCN1CCN(CCCCn2c(=O)sc3ccccc32)CC1` [Compound 5p, 3-(5-(4-(4-(2-oxobenzo[d]thiazol-3(2H)-yl)butyl)piperazin-1-yl)pentyl)benzo[d]thiazol-2(3H)-one]: the IC50 at 48 h in data set [1], in data set [4], in data set [5] and in data set [6] was above 25 µg/mL each time.
`O=c1oc2ccccc2n1CCCCCCN1CCN(CCCCn2c(=O)oc3ccccc32)CC1` [Compound 5q, 3-(6-(4-(4-(2-oxobenzo[d]oxazol-3(2H)-yl)butyl)piperazin-1-yl)hexyl)benzo[d]oxazol-2(3H)-one]: the IC50 at 48 h in data set [1], in data set [2], in data set [3], in data set [4], in data set [5] and in data set [6] was above 25 µg/mL each time.
On to `O=c1sc2ccccc2n1CCCCCCN1CCN(CCCCn2c(=O)sc3ccccc32)CC1` [Compound 5r, 3-(6-(4-(4-(2-oxobenzo[d]thiazol-3(2H)-yl)butyl)piperazin-1-yl)hexyl)benzo[d]thiazol-2(3H)-one], for which the IC50 at 48 h in data set [1], in data set [4] and in data set [5] was above 25 µg/mL in each case.
With `O=c1oc2ccccc2n1CCCCCCN1CCN(CCCCCn2c(=O)oc3ccccc32)CC1` [Compound 5s, 3-(5-(4-(6-(2-oxobenzo[d]oxazol-3(2H)-yl)hexyl)piperazin-1-yl)pentyl)benzo[d]oxazol-2(3H)-one], the IC50 at 48 h in data set [1], in data set [4], in data set [5] and in data set [6] was above 25 µg/mL each time.
For `O=c1sc2ccccc2n1CCCCCCN1CCN(CCCCCn2c(=O)sc3ccccc32)CC1` [Compound 5t, 3-(5-(4-(6-(2-oxobenzo[d]thiazol-3(2H)-yl)hexyl)piperazin-1-yl)pentyl)benzo[d]thiazol-2(3H)-one], in the data set with rat paw edema, the “in vivo anti-inflammatory activity (in words)” value is “significant anti-inflammatory and analgesic activity; also recorded: moderate activities compared to ketorolac”; the “Edema thickness ±SEM, 1h” value was 93.01 ± 1.93 ×10^−2 mm; the “Edema thickness ±SEM, 2h” value is reported as 91.57 ± 2.63 ×10^−2 mm; the “Edema thickness ±SEM, 3h” value is listed as 109.24 ± 1.36 ×10^−2 mm. In addition, in the data set on rat paw edema, the “Edema thickness ±SEM, 4h” value is reported as 127.34 ± 1.87 ×10^−2 mm. For the same compound, in data set [2], the half-inhibitory concentration (IC50) at 48 h was above 25 µg/mL. The compound further registered an IC50 at 48 h in data set [5] above 25 µg/mL. In data set [6], this compound gave an IC50 at 48 h above 25 µg/mL.
As to `c1ccc2oc(SCCCCN3CCN(CCCCSc4nc5ccccc5o4)CC3)nc2c1` [Compound 8a, 1,4-bis(4-(benzo[d]oxazol-2-ylthio)butyl)piperazine], the IC50 at 48 h in data set [1] and in data set [4] was above 25 µg/mL each time.
Take `c1ccc2sc(SCCCCN3CCN(CCCCSc4nc5ccccc5s4)CC3)nc2c1` [Compound 8b, 1,4-bis(4-(benzo[d]thiazol-2-ylthio)butyl)piperazine]: in the data set with rat paw edema, the “in vivo anti-inflammatory activity (in words)” value is “significant anti-inflammatory and analgesic activity; also recorded: most active dimer; also recorded: promising in vivo activity which was comparable to indomethacin and ketorolac”; the “Edema thickness ±SEM, 1h” value is 56.48 ± 2.14 ×10^−2 mm; the “Edema thickness ±SEM, 2h” value is given as 55.6 ± 2.09 ×10^−2 mm; the “Edema thickness ±SEM, 3h” value was 61.32 ± 1.67 ×10^−2 mm. Also, the “Edema thickness ±SEM, 4h” value with rat paw edema is listed as 103.54 ± 1.77 ×10^−2 mm. For the same compound, the IC50 at 48 h in data set [1] was above 25 µg/mL. Moreover, in data set [3], the IC50 at 48 h was above 25 µg/mL. This compound gave an IC50 at 48 h in data set [4] above 25 µg/mL. This compound returned a half-maximal inhibitory concentration (IC50) at 48 h in data set [5] above 25 µg/mL.
Consider `O=C(c1ccccc1)c1ccc2n1CCC2C(=O)O` (stereo not shown) [Ketorolac, ketorolac tromethamine, reference compound], for which, in the data set with rat paw edema, the “Edema thickness ±SEM, 1h” value is on record as 41.6 ± 2.02 ×10^−2 mm; the “Edema thickness ±SEM, 2h” value is listed as 40.2 ± 2.82 ×10^−2 mm; the “Edema thickness ±SEM, 3h” value is reported as 41.2 ± 2.06 ×10^−2 mm; the “Edema thickness ±SEM, 4h” value was 40.4 ± 1.52 ×10^−2 mm.
